Data from article PMC7867784 (Translational Lung Cancer Research, 2021).

Tested on: Japanese patients with RET-rearranged NSCLC
Test: ALL-RET phase 1/2 trial: safety
Assay type: in vivo, human
How it was run: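 Adverse events were graded by NCI CTCAE v4.0, with causal relation to treatment recorded separately. Dose finding used a 3+3 de-escalation design with 3–6 patients per cohort. DLT was evaluated over the first 21-day cycle and defined as grade ≥4 thrombopenia, grade ≥3 febrile neutropenia, grade ≥4 neutropenia lasting ≥4 days, or grade ≥3 non-hematologic toxicity, with specified exceptions. Follow-up ran until January 2019.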

[1] = 600 mg BID (N=6), dose limiting toxicity
[2] = Japanese patients with RET-rearranged NSCLC

With `CCc1cc2c(cc1N1CCC(N3CCOCC3)CC1)C(C)(C)c1[nH]c3cc(C#N)ccc3c1C2=O` [alectinib] the “Constipation, any grade, number [causally related]” value (600 mg BID (N=6)) was 4 [4], the “Constipation, any grade, percent” value (600 mg BID (N=6)) was 66.7% and the “Constipation, grade 1–2, number (total)” value (600 mg BID (N=6)) was 4 [4]. For the same compound, the “Constipation, grade 1–2, number [causally related]” value (600 mg BID (N=6)) was 4 [4], the “Constipation, grade 3, number” value (600 mg BID (N=6)) was 0 and the “Constipation, grade 4, number” value (600 mg BID (N=6)) was 0. For the same compound, the “Creatine phosphokinase increase, any grade, number (total)” value (600 mg BID (N=6)) was 2 [2], the “Creatine phosphokinase increase, any grade, number [causally related]” value (600 mg BID (N=6)) was 2 [2] and the “Creatine phosphokinase increase, any grade, percent” value (600 mg BID (N=6)) was 33.3%. The “Creatine phosphokinase increase, grade 1–2, number (total)” value (600 mg BID (N=6)) was 1[1], the “Creatine phosphokinase increase, grade 1–2, number [causally related]” value (600 mg BID (N=6)) was 1[1] and the “Creatine phosphokinase increase, grade 4, number” value (600 mg BID (N=6)) was 0. For the same compound, the “Creatinine increase, any grade, number (total)” value (600 mg BID (N=6)) was 2 [2], the “Creatinine increase, any grade, number [causally related]” value (600 mg BID (N=6)) was 2 [2] and the “Creatinine increase, any grade, percent” value (600 mg BID (N=6)) was 33.3%. For the same compound, the “Creatinine increase, grade 1–2, number (total)” value (600 mg BID (N=6)) was 2[2], the “Creatinine increase, grade 1–2, number [causally related]” value (600 mg BID (N=6)) was 2[2] and the “Creatinine increase, grade 3, number” value (600 mg BID (N=6)) was 0. For the same compound, the “Creatinine increase, grade 4, number” value (600 mg BID (N=6)) was 0, the “Dysgeusia, any grade, number (total)” value (600 mg BID (N=6)) was 2 [2] and the “Dysgeusia, any grade, number [causally related]” value (600 mg BID (N=6)) was 2 [2]. For the same compound, the “Dysgeusia, any grade, percent” value (600 mg BID (N=6)) was 33.3%, the “Dysgeusia, grade 1–2, number (total)” value (600 mg BID (N=6)) was 2 [2] and the “Dysgeusia, grade 1–2, number [causally related]” value (600 mg BID (N=6)) was 2 [2]. For the same compound, the “Dysgeusia, grade 3, number” value (600 mg BID (N=6)) was 0, the “Dysgeusia, grade 4, number” value (600 mg BID (N=6)) was 0 and the “Erythema multiforme, any grade, number (total)” value (600 mg BID (N=6)) was 1 [1]. For the same compound, the “Erythema multiforme, any grade, number [causally related]” value (600 mg BID (N=6)) was 1 [1], the “Erythema multiforme, any grade, percent” value (600 mg BID (N=6)) was 16.7% and the “Erythema multiforme, grade 1–2, number” value (600 mg BID (N=6)) was 0. The “Erythema multiforme, grade 4, number” value (600 mg BID (N=6)) was 0, the “Hepatic function abnormal, any grade, number (total)” value (600 mg BID (N=6)) was 2 [2] and the “Hepatic function abnormal, any grade, number [causally related]” value (600 mg BID (N=6)) was 2 [2]. The “Hepatic function abnormal, any grade, percent” value (600 mg BID (N=6)) was 33.3%, the “Hepatic function abnormal, grade 1–2, number (total)” value (600 mg BID (N=6)) was 1 [1] and the “Hepatic function abnormal, grade 1–2, number [causally related]” value (600 mg BID (N=6)) was 1 [1]. For the same compound, the “Hepatic function abnormal, grade 4, number” value (600 mg BID (N=6)) was 0, the “Lymphocyte decrease, any grade, number (total)” value (600 mg BID (N=6)) was 1 [1] and the “Lymphocyte decrease, any grade, number [causally related]” value (600 mg BID (N=6)) was 1 [1]. For the same compound, the “Lymphocyte decrease, any grade, percent” value (600 mg BID (N=6)) was 16.7%, the “Lymphocyte decrease, grade 1–2, number” value (600 mg BID (N=6)) was 0 and the “Lymphocyte decrease, grade 3, number” value (600 mg BID (N=6)) was 0. The “Lymphocyte decrease, grade 4, number (total)” value (600 mg BID (N=6)) was 1 [1], the “Lymphocyte decrease, grade 4, number [causally related]” value (600 mg BID (N=6)) was 1 [1] and the “Myalgia, any grade, number (total)” value (600 mg BID (N=6)) was 3 [3]. For the same compound, the “Myalgia, any grade, number [causally related]” value (600 mg BID (N=6)) was 3 [3], the “Myalgia, any grade, percent” value (600 mg BID (N=6)) was 50.0% and the “Myalgia, grade 1–2, number (total)” value (600 mg BID (N=6)) was 3 [3]. For the same compound, the “Myalgia, grade 1–2, number [causally related]” value (600 mg BID (N=6)) was 3 [3], the “Myalgia, grade 3, number” value (600 mg BID (N=6)) was 0 and the “Myalgia, grade 4, number” value (600 mg BID (N=6)) was 0. The “Oedema peripheral, any grade, number (total)” value (600 mg BID (N=6)) was 2 [2], the “Oedema peripheral, any grade, number [causally related]” value (600 mg BID (N=6)) was 2 [2] and the “Oedema peripheral, any grade, percent” value (600 mg BID (N=6)) was 33.3%. The “Oedema peripheral, grade 1–2, number (total)” value (600 mg BID (N=6)) was 2 [2], the “Oedema peripheral, grade 1–2, number [causally related]” value (600 mg BID (N=6)) was 2 [2] and the “Oedema peripheral, grade 3, number” value (600 mg BID (N=6)) was 0. The “Oedema peripheral, grade 4, number” value (600 mg BID (N=6)) was 0, the “Rash, any grade, number (total)” value (600 mg BID (N=6)) was 1 [1] and the “Rash, any grade, number [causally related]” value (600 mg BID (N=6)) was 1 [1]. For the same compound, the “Rash, any grade, percent” value (600 mg BID (N=6)) was 16.7%, the “Rash, grade 1–2, number” value (600 mg BID (N=6)) was 0 and the “Rash, grade 4, number” value (600 mg BID (N=6)) was 0. For the same compound, the “Thromboembolic event, any grade, number (total)” value (600 mg BID (N=6)) was 1 [1], the “Thromboembolic event, any grade, number [causally related]” value (600 mg BID (N=6)) was 1 [1] and the “Thromboembolic event, any grade, percent” value (600 mg BID (N=6)) was 16.7%. The “Thromboembolic event, grade 1–2, number” value (600 mg BID (N=6)) was 0, the “Thromboembolic event, grade 4, number” value (600 mg BID (N=6)) was 0 and the “Creatine phosphokinase increase, grade 3, number (total)” value [1] was 1[1]*. For the same compound, the “Creatine phosphokinase increase, grade 3, number [causally related]” value [1] was 1[1]*, the “Erythema multiforme, grade 3, number (total)” value [1] was 1 [1]* and the “Erythema multiforme, grade 3, number [causally related]” value [1] was 1 [1]*. The “Hepatic function abnormal, grade 3, number (total)” value [1] was 1 [1]*, the “Hepatic function abnormal, grade 3, number [causally related]” value [1] was 1 [1]* and the “Rash, grade 3, number (total)” value [1] was 1 [1]*. For the same compound, the “Rash, grade 3, number [causally related]” value [1] was 1 [1]*, the “Thromboembolic event, grade 3, number (total)” value [1] was 1 [1]* and the “Thromboembolic event, grade 3, number [causally related]” value [1] was 1 [1]*. For the same compound, the “patients whose treatment was discontinued due to DLTs” value (600 mg BID, out of 6 patients) was 2, the “MTD (maximum tolerated dose)” value [2] was 450 mg BID and the “recommended dose (RD) for phase 2” value [2] was 450 mg BID. For the same compound, the “DLTs observed in case S1-3” value (cohort 1, 600 mg BID) was “grade 3 rash and hepatic function abnormal”, the “DLTs observed in case S1-4” value (cohort 1, 600 mg BID) was “grade 3 erythema multiforme and thromboembolic event” and the “number of dose-limiting toxicities (DLTs)” value (phase 1 cohort 1, 600 mg BID, 6 patients) was 5. For the same compound, the “patients with DLTs” value (phase 1 cohort 1, 600 mg BID, of 6 patients) was 3, the DLTs (phase 1 cohort 2, 450 mg BID, 3 patients) was “no DLTs” and the “grade 3 adverse events including pneumonitis” value (phase 2, 450 mg BID) was 4%.
